Screening results (PubChem)
An excerpt weighted towards active compounds, which were near 2.7% of everything screened.
V1aR counter: V1a receptor agonism, counter-screen for OXTR agonists; P37288; CHO-V1R cells, Fluo-8 calcium fluorescence, agonist mode; 0% DMSO, 100% 3 nM vasopressin; activation, % at 3 µM; 320,000 compounds, 0.25% hits;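 active = activation above the mean activation of all tested compounds plus 3 SD, per screening run, cut at about 20% in these data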;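 also: signal is peak over basal fluorescence ratio across a 100 second FLIPR read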
OX1R antag-1: blocks the human orexin 1 receptor. OX1R-expressing cells, FRET antagonist read-out. inhibition, % at 6.6 µM. 330,000 compounds, 1.8% hits. AID 485270; in the data active = inhibition mostly above about 38%, no sharp cut-off; inactive = mostly below about 40%
OXTR potentiate: human OXTR potentiation | CHO-OTR cells, Fluo-8 calcium fluorescence, potentiator mode; 0% = oxytocin EC15, 100% = EC100 | 320,000 compounds, 0.061% hits | activation, % at 3 µM | P30559;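 active = activation above that plate's cutoff, the mean activation of tested compounds plus 3 SD, cut at about 6.6% in these data, passing the limit was not always enough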
Target sequence (P30559 whole entry, looked up): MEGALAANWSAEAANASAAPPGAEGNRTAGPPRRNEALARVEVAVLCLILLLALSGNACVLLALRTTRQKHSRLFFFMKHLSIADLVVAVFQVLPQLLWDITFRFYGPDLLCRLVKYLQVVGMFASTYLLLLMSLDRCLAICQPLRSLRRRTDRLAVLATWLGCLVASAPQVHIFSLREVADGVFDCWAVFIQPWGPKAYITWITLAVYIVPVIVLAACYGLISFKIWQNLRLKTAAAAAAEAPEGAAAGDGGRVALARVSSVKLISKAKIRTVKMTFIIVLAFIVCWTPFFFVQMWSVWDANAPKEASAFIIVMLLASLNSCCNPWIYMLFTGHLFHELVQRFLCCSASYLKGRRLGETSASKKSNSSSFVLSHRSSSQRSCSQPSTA
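Measured by – Fluo-8 calcium dye fluorescence · Test system – human OTR in CHO cells · Dosing – one concentration, 3.0 µM compound · Controls – EC15 oxytocin alone as 0%, 75 nM oxytocin as 100% · Evaluation – normalized max/min fluorescence ratio, % activation · Timing – 6 min pre-incubation, 100 s read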
OX1R antag-2: human HCRTR1 antagonism; CHO/OX1R cells, Fluo-8 calcium fluorescence, orexin A; 330,000 compounds, 0.43% hits; inhibition, % at 5 µM; AID 434989;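 active = inhibition above its plate's threshold, mean inhibition of all tested compounds on the plate plus 3 SD, cut at about 37% in these data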
OXTR agonist: agonists of human oxytocin receptor. CHO-OTR cells, Fluo-8 calcium fluorescence; normalized: DMSO 0%, oxytocin 100%. 320,000 compounds, 0.32% hits. activation, % at 3 µM;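 active = activation above the mean of all tested compounds plus 3 SD, cutoff set per screening run, cut at about 20% in these data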;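 also: peak over basal fluorescence ratio from a 100 s FLIPR kinetic read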
CHO parental Ca: signal in parental CHO cells, OX1R antagonist counter-screen; parental CHO-K1, ATP-induced calcium, Fluo-8 fluorescence; inhibition, % at 5.6 µM; 330,000 compounds, 0.63% hits;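 active = inhibition above that plate's mean sample inhibition plus 3 SD, cut at about 26% in these data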
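material = parental CHO cells | also added = ATP as calcium-mobilizing challenge | dosing = single point at 5.6 µM | detection = intracellular calcium via Fluo-8 no-wash fluorescent dye | read-out = % inhibition | benchmarks = low control ATP plus DMSO, high control DMSO only | repeats = one well per compound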
OXTR ag confirm: confirmation of human oxytocin receptor agonists | shares compounds with OXTR agonist | CHO-OTR cells, Fluo-8 calcium fluorescence, agonist | activation, % at 3 µM | 390 compounds, 20% hits;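 active = mean activation above about 20% derived from the earlier single-dose screen, limit read from the data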;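 also: peak over minimum fluorescence ratio per well during a 100 second FLIPR read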
V1R ag counter 3x: V1R agonism in triplicate, counter-screen for OXTR agonists; shares compounds with OXTR agonist; CHO-V1R cells, Fluo-8 calcium fluorescence, agonist; activation, % at 3 µM; 390 compounds, 10% hits; AID 434991;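 active = mean activation over triplicate exceeds the hit threshold set in the earlier primary screen, cut at about 20% in these data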;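 also: peak over basal fluorescence ratio within a 100 second read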
Numbers stand for hits.

How did Cc1ccc2nc(NC(=O)c3ccc(Cl)s3)sc2c1 do in these assays?
V1aR counter: inactive; OX1R antag-1: inactive; OXTR potentiate: inactive; OX1R antag-2: inactive; OXTR agonist: inactive; CHO parental Ca: inactive

How did O=C(CCN=C1NS(=O)(=O)c2ccccc21)Nc1ccc(Cl)cc1F do in these assays?
V1aR counter: inactive; OX1R antag-1: inactive; OXTR potentiate: inactive; OX1R antag-2: inactive; OXTR agonist: inactive; CHO parental Ca: inactive

What do the screens show for `CSc1ccccc1NC(=O)CO/N=C(\C)c1cc2ccccc2o1`?
V1aR counter: inactive; OX1R antag-1: inactive; OXTR potentiate: inactive; OX1R antag-2: inactive; OXTR agonist: inactive; CHO parental Ca: inactive

How did O=C(CN(C(=O)CCC(=O)Nc1ccccn1)c1cccc(F)c1)NCc1ccco1 do in these assays?
V1aR counter: inactive; OX1R antag-1: inactive; OXTR potentiate: inactive; OX1R antag-2: inactive; OXTR agonist: inactive; CHO parental Ca: inactive

How did COc1cc(/C=N/OCC(=O)Nc2cc(C)on2)ccc1OCc1ccccc1 do in these assays?
V1aR counter: inactive; OX1R antag-1: inactive; OXTR potentiate: inactive; OX1R antag-2: inactive; OXTR agonist: 24; CHO parental Ca: inactive; OXTR ag confirm: inactive; V1R ag counter 3x: inactive

How did Oc1ccc(C[C@@H]2CNCCN2CCC23CC4CC(CC(C4)C2)C3)cc1 do in these assays?
V1aR counter: inactive; OX1R antag-1: inactive; OXTR potentiate: inactive; OX1R antag-2: inactive; OXTR agonist: 20.4; CHO parental Ca: inactive; OXTR ag confirm: inactive; V1R ag counter 3x: inactive

How did Cc1onc(-c2ccccc2)c1C(=O)NC(=S)NNC(=O)c1ccc(O)cc1O do in these assays?
V1aR counter: inactive; OX1R antag-1: inactive; OXTR potentiate: inactive; OX1R antag-2: inactive; OXTR agonist: inactive; CHO parental Ca: inactive

What do the screens show for `CC[C@@]1(C(=O)OC)N[C@H](CN(C)S(=O)(=O)c2ccccc2)[C@@H]2C(=O)N(C)C(=O)[C@@H]21`?
V1aR counter: inactive; OX1R antag-1: inactive; OXTR potentiate: inactive; OX1R antag-2: inactive; OXTR agonist: inactive; CHO parental Ca: inactive

What do the screens show for `Cc1cccc(Oc2ccc(NC(=O)C3=CC=CN4CCS(=O)(=O)N=C34)cc2)c1`?
V1aR counter: inactive; OX1R antag-1: inactive; OXTR potentiate: inactive; OX1R antag-2: inactive; OXTR agonist: 21; CHO parental Ca: inactive; OXTR ag confirm: inactive; V1R ag counter 3x: inactive

How did NC(=O)C1CCN(C(=O)CCC(=O)c2cccs2)CC1 do in these assays?
V1aR counter: inactive; OX1R antag-1: inactive; OXTR potentiate: inactive; OX1R antag-2: inactive; OXTR agonist: inactive; CHO parental Ca: inactive

What do the screens show for `CCN(CC)c1ccc2cc(S(=O)(=O)c3ccc(Cl)cc3)c(=O)oc2c1`?
V1aR counter: inactive; OX1R antag-1: inactive; OXTR potentiate: inactive; OX1R antag-2: inactive; OXTR agonist: inactive; CHO parental Ca: inactive

What do the screens show for `CCCc1nnc(NC(=O)Cn2c(=O)sc3ccccc32)s1`?
V1aR counter: inactive; OX1R antag-1: inactive; OXTR potentiate: inactive; OX1R antag-2: inactive; OXTR agonist: 21; CHO parental Ca: inactive; OXTR ag confirm: inactive; V1R ag counter 3x: inactive

Results for O=C(C1CCCO1)N1CCN(S(=O)(=O)c2ccc(Cl)cc2)CC1 (stereo unspecified) ?
V1aR counter: inactive; OX1R antag-1: inactive; OXTR potentiate: inactive; OX1R antag-2: inactive; OXTR agonist: inactive; CHO parental Ca: inactive

What do the screens show for `COc1ccc(C(=O)NC2CC2)cc1OC1CCN(Cc2ccc(F)cc2Cl)CC1`?
V1aR counter: inactive; OX1R antag-1: inactive; OXTR potentiate: inactive; OX1R antag-2: inactive; OXTR agonist: inactive; CHO parental Ca: inactive

What do the screens show for `CCCOc1ccc(C(=O)CCNC(Cc2c[nH]c3ccccc23)C(=O)O)cc1` (stereo unspecified)?
V1aR counter: inactive; OX1R antag-1: inactive; OXTR potentiate: inactive; OX1R antag-2: inactive; OXTR agonist: inactive; CHO parental Ca: inactive

What do the screens show for `Cc1ccc(C)c(N2CCN(C(=O)c3cccn4c(=O)c5sccc5nc34)CC2)c1`?
V1aR counter: inactive; OX1R antag-1: inactive; OXTR potentiate: inactive; OX1R antag-2: inactive; OXTR agonist: 31.0; CHO parental Ca: inactive; OXTR ag confirm: inactive; V1R ag counter 3x: inactive

What do the screens show for `COc1ccc(/C=C2\CCc3ccccc3C2=O)cc1Cn1nc(C)cc1C`?
V1aR counter: inactive; OX1R antag-1: inactive; OXTR potentiate: inactive; OX1R antag-2: inactive; OXTR agonist: 23.1; CHO parental Ca: inactive; OXTR ag confirm: inactive; V1R ag counter 3x: inactive

What do the screens show for `Cc1ccc(OCc2nnc(SCC(=O)Nc3sc(C)c(C)c3C#N)n2C)cc1`?
V1aR counter: inactive; OX1R antag-1: inactive; OXTR potentiate: inactive; OX1R antag-2: inactive; OXTR agonist: 20.9; CHO parental Ca: inactive; OXTR ag confirm: inactive; V1R ag counter 3x: inactive

What do the screens show for `COc1cccc(NC(=O)Nc2nc(SC(C)(C)C)ns2)c1`?
V1aR counter: inactive; OX1R antag-1: inactive; OXTR potentiate: inactive; OX1R antag-2: 75.1; OXTR agonist: 23.4; CHO parental Ca: 73.6; OXTR ag confirm: inactive; V1R ag counter 3x: inactive

What do the screens show for `Cc1ccc(C(=O)Nc2cccc(N3C(=O)C4CCC(C)CC4C3=O)c2)cc1` (stereo unspecified)?
V1aR counter: inactive; OX1R antag-1: inactive; OXTR potentiate: inactive; OX1R antag-2: inactive; OXTR agonist: inactive; CHO parental Ca: inactive

How did Oc1ccc2ccccc2c1N=Nc1ccccc1F do in these assays?
V1aR counter: inactive; OX1R antag-1: inactive; OXTR potentiate: inactive; OX1R antag-2: inactive; OXTR agonist: inactive; CHO parental Ca: inactive

Results for O=C(N/N=C/c1sc2ccccc2c1O)c1ccccc1 ?
V1aR counter: inactive; OX1R antag-1: inactive; OXTR potentiate: inactive; OX1R antag-2: inactive; OXTR agonist: 20.6; CHO parental Ca: inactive; OXTR ag confirm: 30.4; V1R ag counter 3x: 47.5

What do the screens show for `COc1ccc(C2NCCc3c2[nH]c2ccccc32)cc1COc1ccc(F)cc1` (stereo unspecified)?
V1aR counter: inactive; OX1R antag-1: inactive; OXTR potentiate: inactive; OX1R antag-2: inactive; OXTR agonist: 24; CHO parental Ca: 32; OXTR ag confirm: 24; V1R ag counter 3x: inactive

How did COc1ccc(NC(=O)c2cc(-c3cccc(OC)c3)on2)cc1 do in these assays?
V1aR counter: inactive; OX1R antag-1: inactive; OXTR potentiate: inactive; OX1R antag-2: inactive; OXTR agonist: inactive; CHO parental Ca: inactive

What do the screens show for `CCOC(=O)/C(C#N)=C/Nc1ccccc1NS(=O)(=O)c1cccc(C(C)=O)c1`?
V1aR counter: inactive; OX1R antag-1: inactive; OXTR potentiate: inactive; OX1R antag-2: inactive; OXTR agonist: 49.8; CHO parental Ca: inactive; OXTR ag confirm: inactive; V1R ag counter 3x: inactive
